Measured values from different studies.
Protocols differ between the studies behind these lines.
Read-out: cell growth or viability

Cc1nc(C(CN)NC(=O)C(=O)Nc2ccc3c(c2)OCO3)sc1CO (centres unmarked) — CC50 (MT2; MTS; 96 h): ≥ 650 µM
C=C(C)c1ccccc(=O)c1O — CC50 (HepDES19; MTS; 72 h): 53.5 µM
NCCN(C(=O)c1ccc(Cl)cc1Cl)c1ccc(OCc2ccc(Cl)cc2)cc1 — CC50 (HEK293; MTT; 24 h): 7.96 µM
O=P(O)(O)c1cc2c(O)c(c1)Cc1cc(P(=O)(O)O)cc(c1O)Cc1cc(P(=O)(O)O)cc(c1O)Cc1cc(P(=O)(O)O)cc(c1O)Cc1cc(P(=O)(O)O)cc(c1O)Cc1cc(P(=O)(O)O)cc(c1O)Cc1cc(P(=O)(O)O)cc(c1O)Cc1cc(P(=O)(O)O)cc(c1O)C2 — CC50 (HEK293; ATP luminescence; 24 h): 747 µM
CC[C@H](C)[C@H](NC(=O)OCC1c2ccccc2-c2ccccc21)C(=O)Sc1cccccc1=O — CC50 (HepDES19; MTS; 72 h): 42.6 µM
N=C(N)c1ccc(OCCCCCOc2ccc(C(=N)N)cc2)cc1 — CC50 (HEK293; MTT; 24 h): 82.9 µM
O=c1cccccc1Sc1cccccc1=O — CC50 (HepDES19; MTS; 72 h): 20.8 µM
CCOc1ccc(-c2nc(CNCCc3ccc(F)cc3)cs2)cc1 — CC50 (HEK293; MTT; 24 h): 39 µM
COC(=O)N[C@H](C(=O)N1CCC[C@H]1c1nc(-c2ccc(-c3ccc(-c4c[nH]c([C@@H]5CCCN5C(=O)[C@@H](NC(=O)OC)C(C)C)n4)cc3)cc2)c[nH]1)C(C)C — CC50 (MT2; 5 days): 90 µM
O[C@@H](c1cc(C(F)(F)F)nc2c(C(F)(F)F)cccc12)[C@H]1CCCCN1 — CC50 (HEK293; MTT; 24 h): 8.84 µM
N#Cc1cc(Cl)cc(Oc2ccc(Cl)cc2OCCn2cc(Cl)c(=O)[nH]c2=O)c1 — CC50 (MT2): 31 µM
CC(C)c1cccc(=O)c(O)c1 — CC50 (HepDES19; MTS; 72 h): 66.4 µM
CC/C(=C(\c1ccccc1)c1ccc(OCCN(C)C)cc1)c1ccccc1 — CC50 (HEK293; resazurin; 20 h): 9 µg/mL
CC1c2cc(c(O)c(O)c2O)C(C)c2cc(c(O)c(O)c2O)C(C)c2cc(c(O)c(O)c2O)C(C)c2cc1c(O)c(O)c2O (centres unmarked) — CC50 (HEK293; MTT; 24 h): 402 µM
